Measured values: ChEMBL document CHEMBL3102849, “A heat shock protein 90 inhibitor that modulates the immunophilins and regulates hormone receptors without inducing the heat shock response” (Bioorg Med Chem Lett, 2014)
The source made the active and inactive calls. The calls are words filed in the database; no cut-off is given here. Residues, ends and D or L forms follow the SMILES beside them.

Columns and labels:
[1] = molecular target: Heat shock protein HSP 90-beta (Homo sapiens) (UniProt P08238); experiment: Inhibition of Hsp90 (unknown origin) at 50 uM preincubated for 1 hr followed by denatured luciferase addition measured at 45 mins by bright glo luciferase refolding assay in presence of Hsp70/Hsp40/HOP relative to control
Outline: (§1)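 Pure-protein refolding: heat-denatured firefly luciferase incubated with 0.5μM hsp90, 1μM hsp70, 0.2μM hsp40 and 0.1μM HOP; compound at 50μM; luciferase activity followed over time, expressed versus control; n=3, mean±SEM.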

[2] = molecular target: Heat shock protein HSP 90-beta (Homo sapiens) (UniProt P08238); experiment: Inhibition of Hsp90 in human HeLa cells assessed as downregulation of glucocorticoid receptor protein level at 40 uM after 30 hours by Western blotting analysis in presence of proteasome inhibitor MG-132; assay type: cell-based
[3] = molecular target: Heat shock protein HSP 90-beta (Homo sapiens) (UniProt P08238); experiment: Inhibition of human Hsp90 assessed as disruption of interaction with recombinant p23 up to 10 uM by Western blotting analysis
[4] = molecular target: T1, Heat shock protein HSP 90 (Oryctolagus cuniculus) (UniProt P11500); experiment: Inhibition of Hsp90 in rabbit reticulocyte lysate at 50 uM measured at 30 mins by bright glo luciferase refolding assay relative to control
T1 sequence (whole entry): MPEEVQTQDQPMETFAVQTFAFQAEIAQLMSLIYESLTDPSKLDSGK
Outline: (§2)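 Heat-denatured firefly luciferase incubated in rabbit reticulocyte lysate, the complete lysate system; compound at 50μM; refolding followed over time by luciferase activity relative to control; n=3, mean±SEM.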

[5] = molecular target: Heat shock protein HSP 90-beta (Homo sapiens) (UniProt P08238); experiment: Inhibition of Hsp90 (unknown origin) at 50 uM preincubated for 1 hr followed by denatured luciferase addition measured after 2 hrs by bright glo luciferase refolding assay in presence of Hsp70/Hsp40/HOP relative to control
Outline: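 Purified refolding system: heat-denatured firefly luciferase incubated with 0.5 μM hsp90, 1 μM hsp70, 0.2 μM hsp40 and 0.1 μM HOP plus test agent (1 μM or 50 μM). Luciferase activity was followed over time up to 2 h and expressed relative to control. n=3, mean±SEM.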

[6] = molecular target: T1, Heat shock protein HSP 90 (Oryctolagus cuniculus); experiment: Inhibition of Hsp90 in rabbit reticulocyte lysate at 50 uM measured at 15 mins by bright glo luciferase refolding assay relative to control; outline: as §2
[7] = molecular target: Heat shock protein HSP 90-beta (Homo sapiens) (UniProt P08238); experiment: Binding affinity to human Hsp90 assessed as inhibition of interaction with His/GST-tagged recombinant co-chaperone Unc45 up to 10 uM preincubated for 1 hr followed by co-chaperone addition measured after 1 hr by Western blotting analysis
Outline: (§3)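 In vitro binding assay: pure native hsp90 combined with individual purified TPR co-chaperones (Unc45, CHIP, TOM70, Cyp40, FKBP51, FKBP52), with compound added in increasing amounts up to 5 or 10 μM. Co-chaperone–hsp90 association was scored against the compound-free condition.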

[8] = molecular target: Heat shock protein HSP 90-beta (Homo sapiens) (UniProt P08238); experiment: Inhibition of Hsp90 (unknown origin) at 50 uM preincubated for 1 hr followed by denatured luciferase addition measured at 15 mins by bright glo luciferase refolding assay in presence of Hsp70/Hsp40/HOP relative to control; outline: as §1
[9] = molecular target: Heat shock protein HSP 90-beta (Homo sapiens) (UniProt P08238); experiment: Binding affinity to human Hsp90 assessed as inhibition of interaction with His/GST-tagged recombinant co-chaperone CHIP up to 10 uM preincubated for 1 hr followed by co-chaperone addition measured after 1 hr by Western blotting analysis; outline: as §3
[10] = molecular target: Heat shock protein HSP 90-beta (Homo sapiens) (UniProt P08238); experiment: Inhibition of Hsp90 (unknown origin) at 50 uM preincubated for 1 hr followed by denatured luciferase addition measured at 120 mins by bright glo luciferase refolding assay in presence of Hsp70/Hsp40/HOP relative to control; outline: as §1
[11] = molecular target: Heat shock protein HSP 90-beta (Homo sapiens) (UniProt P08238); experiment: Binding affinity to human Hsp90 assessed as inhibition of interaction with His/GST-tagged recombinant co-chaperone FKBP51 up to 10 uM preincubated for 1 hr followed by co-chaperone addition measured after 1 hr by Western blotting analysis; outline: as §3
[12] = molecular target: T1, Heat shock protein HSP 90 (Oryctolagus cuniculus); experiment: Inhibition of Hsp90 in rabbit reticulocyte lysate at 50 uM measured at 75 mins by bright glo luciferase refolding assay relative to control; outline: as §2
[13] = molecular target: Heat shock protein HSP 90-beta (Homo sapiens) (UniProt P08238); experiment: Inhibition of Hsp90 in human HeLa cells assessed as downregulation of FKBP52 protein level at 40 uM after 30 hours by Western blotting analysis in presence of proteasome inhibitor MG-132; assay type: cell-based
[14] = molecular target: T1, Heat shock protein HSP 90 (Oryctolagus cuniculus); experiment: Inhibition of Hsp90 in rabbit reticulocyte lysate at 50 uM measured at 60 mins by bright glo luciferase refolding assay relative to control; outline: as §2
[15] = molecular target: Heat shock protein HSP 90-beta (Homo sapiens) (UniProt P08238); experiment: Inhibition of Hsp90 (unknown origin) at 50 uM preincubated for 1 hr followed by denatured luciferase addition measured at 105 mins by bright glo luciferase refolding assay in presence of Hsp70/Hsp40/HOP relative to control; outline: as §1
[16] = molecular target: T1, Heat shock protein HSP 90 (Oryctolagus cuniculus); experiment: Inhibition of Hsp90 in rabbit reticulocyte lysate at 50 uM measured at 90 mins by bright glo luciferase refolding assay relative to control; outline: as §2
[17] = molecular target: Heat shock protein HSP 90-beta (Homo sapiens) (UniProt P08238); experiment: Inhibition of Hsp90 (unknown origin) at 50 uM preincubated for 1 hr followed by denatured luciferase addition measured at 30 mins by bright glo luciferase refolding assay in presence of Hsp70/Hsp40/HOP relative to control; outline: as §1
[18] = molecular target: Heat shock protein HSP 90-beta (Homo sapiens) (UniProt P08238); experiment: Inhibition of Hsp90 in human HeLa cells assessed as change in Hsp70 protein expression at 5 uM to 50 uM after 30 hours by Western blotting analysis; assay type: cell-based
Outline: (§4)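 HeLa cervical carcinoma cells treated at 5μM and 50μM; cell lysates probed for the heat shock response proteins hsp70, hsp90 and HSF1 by western blot, compared with DMSO.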

[19] = molecular target: Heat shock protein HSP 90-beta (Homo sapiens) (UniProt P08238); experiment: Inhibition of Hsp90 (unknown origin) at 50 uM preincubated for 1 hr followed by denatured luciferase addition measured at 75 mins by bright glo luciferase refolding assay in presence of Hsp70/Hsp40/HOP relative to control; outline: as §1
[20] = molecular target: Heat shock protein HSP 90-beta (Homo sapiens) (UniProt P08238); experiment: Inhibition of Hsp90 in human HeLa cells assessed as downregulation of HSF1 protein expression at 5 uM to 50 uM after 30 hours by Western blotting analysis relative to DMSO-treated control; assay type: cell-based; outline: as §4
[21] = molecular target: Heat shock protein HSP 90-beta (Homo sapiens) (UniProt P08238); experiment: Binding affinity to human Hsp90 assessed as inhibition of interaction with His/GST-tagged recombinant co-chaperone CYP40 up to 10 uM preincubated for 1 hr followed by co-chaperone addition measured after 1 hr by Western blotting analysis; outline: as §3
[22] = molecular target: Heat shock protein HSP 90-beta (Homo sapiens) (UniProt P08238); experiment: Inhibition of Hsp90 (unknown origin) at 50 uM preincubated for 1 hr followed by denatured luciferase addition measured at 60 mins by bright glo luciferase refolding assay in presence of Hsp70/Hsp40/HOP relative to control; outline: as §1
[23] = molecular target: Heat shock protein HSP 90-beta (Homo sapiens) (UniProt P08238); experiment: Inhibition of Hsp90 (unknown origin) at 50 uM preincubated for 1 hr followed by denatured luciferase addition measured at 90 mins by bright glo luciferase refolding assay in presence of Hsp70/Hsp40/HOP relative to control; outline: as §1
[24] = molecular target: T1, Heat shock protein HSP 90 (Oryctolagus cuniculus); experiment: Inhibition of Hsp90 in rabbit reticulocyte lysate at 50 uM measured at 45 mins by bright glo luciferase refolding assay relative to control; outline: as §2
[25] = molecular target: Heat shock protein HSP 90-beta (Homo sapiens) (UniProt P08238); experiment: Inhibition of Hsp90 in human HeLa cells assessed as downregulation of Hsp90 protein expression at 5 uM to 50 uM after 30 hours by Western blotting analysis relative to DMSO-treated control; assay type: cell-based; outline: as §4
[26] = molecular target: Heat shock protein HSP 90-beta (Homo sapiens) (UniProt P08238); experiment: Inhibition of Hsp90 in human HeLa cells assessed as downregulation of FKBP51 protein level at 40 uM after 30 hours by Western blotting analysis in presence of proteasome inhibitor MG-132; assay type: cell-based
[27] = molecular target: Heat shock protein HSP 90-beta (Homo sapiens) (UniProt P08238); experiment: Binding affinity to human Hsp90 assessed as inhibition of interaction with His/GST-tagged recombinant co-chaperone TOM70 up to 10 uM preincubated for 1 hr followed by co-chaperone addition measured after 1 hr by Western blotting analysis; outline: as §3
[28] = molecular target: Heat shock protein HSP 90-beta (Homo sapiens) (UniProt P08238); experiment: Binding affinity to human Hsp90 assessed as inhibition of interaction with His/GST-tagged recombinant co-chaperone CHIP at 10 uM preincubated for 1 hr followed by co-chaperone addition measured after 1 hr by Western blotting analysis
Outline: (§5)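 Purified native hsp90 combined with purified TPR co-chaperone (FKBP51, FKBP52, HOP, Unc45, CHIP, Cyp40 or TOM70), with increasing compound, 0–10 μM; hsp90–co-chaperone binding measured across the range.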

[29] = molecular target: Heat shock protein HSP 90-beta (Homo sapiens) (UniProt P08238); experiment: Binding affinity to human Hsp90 assessed as inhibition of interaction with His/GST-tagged recombinant co-chaperone Cyp40 at 10 uM preincubated for 1 hr followed by co-chaperone addition measured after 1 hr by Western blotting analysis; outline: as §5
[30] = molecular target: Heat shock protein HSP 90-beta (Homo sapiens) (UniProt P08238); experiment: Inhibition of Hsp90 in human HeLa cells assessed as downregulation of FKBP52 protein level at 50 uM after 30 hours by Western blotting analysis; assay type: cell-based
Outline: (§6)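 HeLa cells treated at 5μM and 50μM; lysates western blotted for FKBP51, FKBP52 and glucocorticoid receptor; bands normalized to GAPDH and compared with DMSO control; n≥3, mean±SEM.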

[31] = molecular target: Heat shock protein HSP 90-beta (Homo sapiens) (UniProt P08238); experiment: Inhibition of Hsp90 in human HeLa cells assessed as change in FKBP51 protein level at 50 uM after 30 hours by Western blotting analysis; assay type: cell-based; outline: as §6
[32] = molecular target: Heat shock protein HSP 90-beta (Homo sapiens) (UniProt P08238); experiment: Binding affinity to human Hsp90 assessed as inhibition of interaction with His/GST-tagged recombinant co-chaperone TOM70 at 10 uM preincubated for 1 hr followed by co-chaperone addition measured after 1 hr by Western blotting analysis; outline: as §5

Chain of Heat shock protein HSP 90-beta (Homo sapiens) (P08238 whole entry): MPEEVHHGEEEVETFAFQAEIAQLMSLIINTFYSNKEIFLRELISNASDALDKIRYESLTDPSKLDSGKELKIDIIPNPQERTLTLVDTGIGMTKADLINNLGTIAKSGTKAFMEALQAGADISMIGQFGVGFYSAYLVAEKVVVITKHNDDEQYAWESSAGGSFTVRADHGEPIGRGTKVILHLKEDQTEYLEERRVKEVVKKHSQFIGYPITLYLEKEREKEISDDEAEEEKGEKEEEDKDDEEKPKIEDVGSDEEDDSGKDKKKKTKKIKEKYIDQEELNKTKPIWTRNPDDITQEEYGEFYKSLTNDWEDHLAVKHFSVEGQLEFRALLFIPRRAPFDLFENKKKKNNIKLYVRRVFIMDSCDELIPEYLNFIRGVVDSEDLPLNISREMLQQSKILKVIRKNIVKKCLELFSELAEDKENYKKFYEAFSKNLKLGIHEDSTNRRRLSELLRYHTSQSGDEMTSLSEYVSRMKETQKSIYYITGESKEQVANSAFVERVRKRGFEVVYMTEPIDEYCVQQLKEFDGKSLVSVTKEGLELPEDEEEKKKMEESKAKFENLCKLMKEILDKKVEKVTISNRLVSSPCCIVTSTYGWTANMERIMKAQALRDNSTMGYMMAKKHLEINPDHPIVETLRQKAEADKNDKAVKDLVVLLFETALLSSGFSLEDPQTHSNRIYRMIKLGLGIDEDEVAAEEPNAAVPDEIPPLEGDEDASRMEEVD

Structure (SMILES)	RLU [1]	RLU [4]	RLU [6]	RLU [8]	RLU [10]	RLU [12]	RLU [14]	RLU [15]	RLU [16]	RLU [17]	inhibition [18]	RLU [19]	inhibition [20] [%]	RLU [22]	RLU [23]	RLU [24]	inhibition [25] [%]	other results
CC(C)C[C@@H]1NC(=O)[C@H](C(C)C)N(C)C(=O)[C@@H](CC(C)C)NC(=O)[C@@H](Cc2ccccc2)NC(=O)[C@@H]([C@H](OCc2ccccc2)c2ccccc2)NC1=O (HELM PEPTIDE1{[O=C([C@H](N[*:1])[C@H](OCc1ccccc1)c1ccccc1)[*:2]].[dF].[dL].[meV].L}$PEPTIDE1,PEPTIDE1,1:R1-5:R2$$$V2.0)	5700	10800	5240	3800	9190	25300	21800	8800	29600	4360	Active	7810	50	6340	8670	16800	50	inhibition [2]: Active; inhibition [3]: Active; inhibition [5]: 55%; inhibition [7]: Active; inhibition [9]: Active; inhibition [11]: Active; inhibition [13]: Active; inhibition [21]: Active; inhibition [26]: Active; inhibition [27]: Active
CO[C@H]1[C@H](OC(=O)c2ccc(C)[nH]2)[C@H](O)[C@@H](Oc2ccc3c(O)c(NC(=O)c4c[nH]c(C(=O)Nc5c(O)c6ccc(O[C@H]7OC(C)(C)[C@@H](OC)[C@H](OC(=O)c8ccc(C)[nH]8)[C@@H]7O)c(C)c6oc5=O)c4C)c(=O)oc3c2C)OC1(C)C	498	10600	4670	519	417	22000	19200	467	25400	565	Active	540	50	497	520	15500	50	inhibition [28]: Active; inhibition [29]: Active; inhibition [30]: Active; inhibition [31]: Active; inhibition [32]: Active
